Screening data from PubChem BioAssay.
Only a selection was taken, and hits are over-represented in it overall.
XBP1 UPR activ = adaptive UPR (XBP1) activation; actives 0.33% (n = 330,000); activation, % at 20 µM; CHO-XBP1 luciferase reporter, IRE1-XBP1 UPR activation, luminescence; percent of tunicamycin response, DMSO as zero;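 active means versus positive control, 20 µM dose yields 30% or more activation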
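Assay system: CHO-XBP1 luciferase reporter cells; Schedule: 6 h treatment, 37 °C; Detection: glow luminescence from Steady-Glo reagent; Benchmarks: high control tunicamycin 10 µg/mL final, low control DMSO vehicle only.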
UPR CHOP act = apoptotic UPR (CHOP) activation; CHO-CHOP luciferase reporter, luminescence; percent of tunicamycin response over DMSO baseline; activation, % at 10 µM; actives 0.34% (n = 330,000); AID 449763;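 active means at 10 µM dose, activation of 40% or more, normalized to positive control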
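Test system: CHO-CHOP cells, stable luciferase reporter of PERK-eIF2a-CHOP signalling | Quantity: 500 CHO-CHOP cells per well | Buffer or medium: F12 plus 10% serum | Compound dosing: 10 µM single point, 0.5% DMSO | Schedule: 6 h compound treatment, 37 °C | Signal: Luciferase luminescence | Control set: Tunicamycin high control, DMSO low control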
Lmaj promast = inhibitors of Leishmania major promastigote growth; actives 9% (n = 200,000); inhibition, % at 10 µM; Leishmania major promastigotes, resazurin fluorescence viability; in the data active means inhibition above about 50%;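 further: promastigotes grown with compound for 44 hours at 28 °C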
CHOP inhibitor = inhibitors of CHOP induction in ER stress response; CHO-K1 CHOP-promoter luciferase, tunicamycin-induced, 15-18 h; inhibition, % at 10 µM; actives 3.8% (n = 220,000); AID 2732;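 active means compounds that reduced the stress-induced luciferase reporter signal by more than about 70% of percent inhibition, limit read from the data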
Dynein transport = blocks dynein driven cargo transport along microtubules | z-score, hits read low | actives 0.47% (n = 220,000) | 3617.4 mouse cells, GR-EGFP nuclear translocation imaging; test concentration mostly 20 µM; stimulated with dexamethasone, 1 µM; stronger effect = lower value;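 active means plate z-score of nuclear minus cytoplasmic receptor signal below a set negative limit, without overly bright fluorescence or cell loss, cut at about -3.5 in these data, passing the limit was not always enough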;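 further: z-score of nuclear minus cytoplasmic ring GR-EGFP intensity difference per well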
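Medium: Induction medium lacking tetracycline, stripped serum | Probe or stimulus: 1.0 µM final dexamethasone stimulus | Schedule: 48 h induction, then 1 h compound, then 30 min agonist, 37 °C | Signal: Automated 10x imaging of fixed Hoechst-stained cells | Evaluation: Per-cell GR-EGFP intensity, nucleus versus surrounding cytoplasmic ring, well-averaged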
T cruzi inh = T. cruzi replication inhibition | T. cruzi beta-gal in NIH3T3, luminescence, 90 h | inhibition, % (test concentration not listed) | actives 1.4% (n = 300,000);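 active means mean inhibition across valid replicates above about 55%, limit read from the data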;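 further: signal also drops with host cell toxicity which is not excluded here; higher percent means less beta-gal luminescence so fewer parasites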
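System: Mouse NIH/3T3 fibroblasts infected with β-gal-expressing T. cruzi Tulahuen C4 | Quantity: NIH/3T3 cells, 5,000 per well | Reagent: 5000 reporter trypomastigotes per well | Dosing: Compound pinned at 50 nL/well, DMSO | Schedule: 3 h host attachment, then at least 90 h co-culture | Detection: GalScreen luminescence, 60 min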
Hits are given with their value; n = inactive; x = no result shown.

SMILES	XBP1 UPR activ	UPR CHOP act	Lmaj promast	CHOP inhibitor	Dynein transport	T cruzi inh
Nc1ccc(S(=O)(=O)N2CCC(Cc3ccccc3)CC2)cc1	n	n	x	x	x	n
NCCNc1ccc([N+](=O)[O-])c(Sc2nc3ccccc3[nH]2)c1	n	n	n	n	n	n
COc1ccc(CCn2c(=N)c(C(=O)NC3CCCCC3)cc3c(=O)n4ccccc4nc32)cc1	n	n	x	x	x	n
Cc1ccc2cc3cc(C(=O)NCCN4CCOCC4)oc3nc2c1	n	n	70.5	n	n	n
COC(=O)c1oc2ccc(Br)cc2c1NC(=O)CN1CCN(C)CC1	n	n	100.4	x	n	n
COC(=O)c1c(NC(=O)c2ccco2)sc2c1CCC2	n	n	n	76	n	n
COc1ccc(S(=O)(=O)N2CCCC(N(C)CCc3ccccc3)C2)cc1OC (stereo not drawn)	n	n	x	x	x	n
Cn1c(-c2ccc3c(c2)OCO3)cnc1NCc1cccc(Cl)c1	n	n	93	n	n	n
CCOC(=O)C1(CCOc2ccccc2)CCN(Cc2cnc(C)[nH]2)CC1	n	n	n	n	n	n
COc1cc(/C=C/c2ccc3cccc(OC)c3n2)c(O)c([N+](=O)[O-])c1	n	n	n	94	n	n
CCOC(=O)c1cc2c(ccn2C)n1CC(=O)N(Cc1ccccc1)c1ccc(F)cc1	n	n	98	70	n	n
CCCC(=O)c1ccc(N2CCN(C(=O)c3ccccc3Br)CC2)c(F)c1	n	n	n	74	n	n
CCOC(=O)C1=C(C)Nc2ccccc2N=C1NC(=O)/C=C/c1ccc(OC)cc1OC	n	n	80	n	n	n
Cc1cc2ncn(/N=C/c3ccc([N+](=O)[O-])o3)c2cc1C	n	n	99	n	n	60
CCOC(=O)c1cc(-c2ccccc2)n(CC(=O)Nc2ccc(OCC)cc2)c1C	n	n	n	80	n	n
CN(C)CCN(C(=O)CCc1ccccc1)c1nc2c(F)cc(F)cc2s1	n	n	n	71	n	n
Cc1cc(NCc2ccccc2)nc2ccccc12	n	n	53.3	n	n	n
Cc1cc2c(sc3c(C)ccc(C)c32)c(C)n1	n	n	x	n	n	n
Cc1cc(C)cc(NC(=O)c2oc3ccccc3c2COc2ccccc2)c1	n	n	89	n	n	n
CC1=C(C(=O)OC2CCCC(C)C2)C(c2ccccc2)NC(=O)N1 (stereo not drawn)	n	n	x	x	x	n
COc1ccc(NC(=S)NC2CCN(Cc3ccccc3)CC2)cc1OC	n	n	n	n	n	n
O=C(N/N=C/c1cc(Cl)ccc1O)C(=O)Nc1ccccc1OC(F)(F)C(F)F	x	x	99	78	n	x
COc1ccc(Cc2nnc(NC(=O)Nc3ccccc3F)s2)cc1OC	n	n	x	x	x	n
C[C@H]1NS(=O)(=O)c2ccc(Br)cc2O[C@H]1c1ccccc1	n	n	x	x	x	x
COC(=O)c1ccc2c(=O)n(CCCN3CCOCC3)c(=S)[nH]c2c1	n	n	n	n	n	n
SMILES	XBP1 UPR activ	UPR CHOP act	Lmaj promast	CHOP inhibitor	Dynein transport	T cruzi inh
Cc1ncc(CO)c(/C=N/NC(=S)Nc2cccc(Cl)c2)c1O	n	n	n	n	n	n
CC(Cc1cccs1)NC(=S)Nc1ccccc1 (stereo not drawn)	n	n	59.9	n	n	n
Cc1nc(Nc2ccc(Cl)cc2)c2nnn(Cc3ccccc3)c2n1	n	n	n	96	n	n
CNCCCC1Sc2ccccc2Oc2ccccc21 (stereo not drawn)	n	n	100	n	n	n
Cc1cc(Br)ccc1NC(=O)CN(C)C(=O)c1cc([N+](=O)[O-])ccc1N1CCOCC1	n	n	x	x	x	n
NS(=O)(=O)c1ccc(NC(=S)N2CCN(C(=O)C3CCCO3)CC2)cc1 (stereo not drawn)	n	n	x	x	x	n
